Published values gathered from unrelated publications.
Each line is one published result; the experiments were not run side by side.
Target: Serine/threonine-protein kinase D3 (PRKD3, Homo sapiens, UniProt O94806)
Residues used in one study (O94806 1-890): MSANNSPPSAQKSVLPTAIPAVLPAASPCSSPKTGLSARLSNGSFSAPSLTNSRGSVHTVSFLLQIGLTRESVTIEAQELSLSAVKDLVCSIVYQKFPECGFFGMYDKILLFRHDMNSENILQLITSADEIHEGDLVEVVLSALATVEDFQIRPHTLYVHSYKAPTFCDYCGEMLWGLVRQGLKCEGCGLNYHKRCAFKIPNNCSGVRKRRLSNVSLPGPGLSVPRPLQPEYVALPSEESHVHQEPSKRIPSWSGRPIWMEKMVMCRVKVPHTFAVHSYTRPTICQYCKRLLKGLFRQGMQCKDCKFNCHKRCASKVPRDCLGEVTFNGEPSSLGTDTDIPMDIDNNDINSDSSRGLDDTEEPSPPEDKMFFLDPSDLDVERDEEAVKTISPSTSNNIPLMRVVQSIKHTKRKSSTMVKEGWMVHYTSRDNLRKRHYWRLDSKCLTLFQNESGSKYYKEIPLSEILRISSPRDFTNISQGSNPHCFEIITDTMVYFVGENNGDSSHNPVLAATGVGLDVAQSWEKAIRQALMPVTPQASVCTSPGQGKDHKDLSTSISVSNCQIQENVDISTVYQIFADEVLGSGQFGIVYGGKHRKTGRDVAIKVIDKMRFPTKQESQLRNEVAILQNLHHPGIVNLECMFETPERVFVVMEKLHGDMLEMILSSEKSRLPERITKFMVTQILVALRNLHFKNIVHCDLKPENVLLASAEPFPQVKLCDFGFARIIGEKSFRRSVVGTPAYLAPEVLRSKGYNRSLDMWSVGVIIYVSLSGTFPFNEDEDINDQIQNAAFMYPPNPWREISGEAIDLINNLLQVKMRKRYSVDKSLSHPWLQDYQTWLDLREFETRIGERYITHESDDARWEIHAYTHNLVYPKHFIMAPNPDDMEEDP

For Cc1nn(C)cc1-c1nc2c(N3CCN(Cc4ccc(Cl)cc4)CC3)c(Cl)cnc2[nH]1, the remaining binding was 100% (binding; competition with immobilised ligand; 1 µM).
For COc1cc(Nc2ncc(F)c(Nc3ccc4c(n3)NC(=O)C(C)(C)O4)n2)cc(OC)c1OC, the inhibition was 0% (binding; 10 µM).
Cn1cncc1[C@](O)(COc1ccc(C#N)cc1-c1ccc(OC(F)(F)F)cc1)c1ccc(C#N)cc1 gave a remaining binding of 100% (cell-free assay; competition with immobilised ligand; 1 µM).
The inhibition of Cn1cc(-c2cc(F)cc(N3CCn4c(cc5c4CCCC5)C3=O)c2CO)cc(Nc2ccc(N3CCN(C4COC4)CC3)cn2)c1=O is reported as 11% (enzyme activity; inhibitor; 0.1 µM).
COc1ncccc1-c1cnn2ccc(N3CCN(C(=O)OC(C)C)CC3)nc12 gave a remaining binding of 100% (binding; competition with immobilised ligand; 1 µM).
O=c1[nH]c2ccccc2n1C1CCN(Cc2ccc(-c3[nH]c4cc5ncnc5cc4nc3-c3ccccc3)cc2)CC1 has a remaining signal of 99.5% (cell-free assay; 0.5 µM).
The remaining binding of N#CC1(c2ccccn2)CCN(Cc2cc(C(=O)O)c(=O)n3ccccc23)CC1 is reported as 98% (cell-free assay; competition with immobilised ligand; 1 µM).
With Nc1ncc(-c2nc(N3CCOCC3)nc(N3CCOCC3)n2)c(C(F)F)n1 the remaining binding was 67% (binding; competition with immobilised ligand; 10 µM).
CC(C)(C)c1cc(C=C(C#N)C#N)cc(Br)c1O gave a remaining activity of 92.7% (enzyme activity; inhibitor; 0.5 µM).
